These results are taken from BindingDB's records for doi:10.1021/jm0300835 (Duke University, 2003).

Experiment [1] addresses T1, M-phase inducer phosphatase 2 (Homo sapiens, UniProt P30305).
T1 sequence (P30305 whole entry): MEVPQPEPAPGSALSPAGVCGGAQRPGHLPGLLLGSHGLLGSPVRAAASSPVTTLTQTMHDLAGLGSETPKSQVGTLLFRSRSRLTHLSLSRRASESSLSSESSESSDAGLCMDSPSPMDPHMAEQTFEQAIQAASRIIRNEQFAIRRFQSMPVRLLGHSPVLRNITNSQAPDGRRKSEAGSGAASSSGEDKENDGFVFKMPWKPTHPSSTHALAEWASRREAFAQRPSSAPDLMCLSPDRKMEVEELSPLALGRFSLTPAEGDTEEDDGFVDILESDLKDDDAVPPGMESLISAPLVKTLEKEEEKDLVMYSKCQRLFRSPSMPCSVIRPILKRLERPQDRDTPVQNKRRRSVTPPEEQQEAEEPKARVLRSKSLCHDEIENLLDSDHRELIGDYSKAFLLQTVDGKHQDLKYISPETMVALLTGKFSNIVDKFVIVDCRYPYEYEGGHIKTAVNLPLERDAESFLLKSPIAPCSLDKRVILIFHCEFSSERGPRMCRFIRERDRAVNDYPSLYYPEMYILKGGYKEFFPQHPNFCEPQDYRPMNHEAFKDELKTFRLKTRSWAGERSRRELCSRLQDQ
Description: Inhibitory concentration of compound against mutant WT of Cdc25B phosphatase was determined. An outline of the steps: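 Cdc25B catalytic domain constructs (wild-type, site-directed point mutants, truncated); activity with 3-O-methylfluorescein phosphate at 50 μM (~5 × Km), product read at 477 nm by UV-vis under initial velocity (2–5% turnover); eight inhibitor concentrations, IC50 fitted; values are mean of two determinations.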

Experiment [2] deals with T1, M-phase inducer phosphatase 2. Description: Inhibitory concentration of compound against Cdc25B phosphatase was determined using CDK2-p-TpY/Cyclin A as a substrate. The gist of the method:
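Cdc25B IC50 with Cdk2-pTpY/CycA protein substrate at 300 nM; eight inhibitor concentrations; time-dependent assays; 1 mg/mL BSA carrier added only after TCA quench, not during reaction.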

For experiment [3] the target is unchanged. Put plainly: Eight point inhibitory concentration against Cell division cycle 25B was determined. The gist of the method:
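Cdc25B activity read by UV-vis at 477 nm as product formed from 3-O-methylfluorescein phosphate (mFP) at 50 μM (~5 × Km), time-dependent, initial-velocity conditions (2–5% turnover); eight inhibitor concentrations, IC50 fitted to eq 1. Each reaction compared with a simultaneous no-inhibitor control; selected compounds run in duplicate.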

Experiment [4] has the same target. Put plainly: Inhibitory concentration of compound against mutant E478Q of Cell division cycle 25B was determined. An outline of the steps: (§1)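 Cdc25B catalytic-domain point mutants, a truncated form and wild type were assayed with 3-O-methylfluorescein phosphate as substrate, monitored at 477 nm under initial velocity conditions. Values are the mean of two separate determinations.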

Experiment [5] has the same target. Put plainly: Inhibitory concentration of compound against mutant E474Q of Cell division cycle 25B was determined. The gist of the method: as §1
Experiment [6] shares this target. Put plainly: Inhibitory concentration of compound against mutant M531A of Cell division cycle 25B was determined. The gist of the method:
as §1

The target of experiment [7] is T2, M-phase inducer phosphatase 3 (Homo sapiens, UniProt P30307).
T2 sequence (P30307 whole entry): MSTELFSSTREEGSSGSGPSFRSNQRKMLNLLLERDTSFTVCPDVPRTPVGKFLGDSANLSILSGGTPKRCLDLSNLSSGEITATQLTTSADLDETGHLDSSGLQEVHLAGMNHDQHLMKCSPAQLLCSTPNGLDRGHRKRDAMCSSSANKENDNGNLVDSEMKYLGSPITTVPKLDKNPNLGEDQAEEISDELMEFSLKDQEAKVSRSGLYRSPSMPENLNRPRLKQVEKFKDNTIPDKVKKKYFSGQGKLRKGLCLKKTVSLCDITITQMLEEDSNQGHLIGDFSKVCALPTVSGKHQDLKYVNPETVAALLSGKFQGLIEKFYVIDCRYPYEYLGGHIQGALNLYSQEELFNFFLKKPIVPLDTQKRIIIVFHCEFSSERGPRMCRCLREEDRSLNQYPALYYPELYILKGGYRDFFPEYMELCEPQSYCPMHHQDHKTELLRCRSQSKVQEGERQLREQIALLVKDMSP
Description: Eight point inhibitory concentration against […] was determined. The gist of the method:
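Phosphatase activity measured with 3-O-methylfluorescein phosphate at 50 μM (~5 × Km), product formation followed at 477 nm by UV-vis under initial velocity conditions (2–5% turnover) in time-dependent assays. Eight inhibitor concentrations were used, and IC50 was obtained by fitting to a dose–response equation.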

In experiment [8] the target is T1, M-phase inducer phosphatase 2. Description: Inhibitory concentration of compound against mutant F475A of Cell division cycle 25B was determined. The gist of the method: as §1

`O=C1CC(=O)C(=O)C(c2c[nH]c3ccccc23)C1=O` [2,5-Dihydroxy-3-(1H-indol-3-yl)-[1,4]benzoquinone]: the IC50 in experiment [1] was 18 µM; in experiment [2], > 50 µM; in experiment [3], 18 µM.
On to `CC(C)=CCc1cccc2c(C3C(=O)C(=O)CC(=O)C3=O)c[nH]c12` [2,5-Dihydroxy-3-[7-(3-methyl-but-2-enyl)-1H-indol-3-yl]-[1,4]benzoquinone], for which the IC50 in experiment [4] is 6.5 µM; in experiment [5] it was > 50 µM; in experiment [6], 6.5 µM; in experiment [7], 15 µM; in experiment [8], > 50 µM.

Usually IC50 stands for the point on the concentration scale where inhibition reaches its midpoint. Low readings indicate inhibition by little substance, high ones a need for much substance.
